In assay [1] the target is T1, Heat shock protein HSP 90-alpha (Homo sapiens, UniProt P07900). The assay can be described thus: Inhibition of HSP90-alpha (unknown origin) expressed in Escherichia coli BL21 assessed as reduction in ATPase activity in presence of PEP, NADH and ATP by pyruvate kinase/lactic dehydrogenase based coupled enzyme assay.
Assay [2] concerns CNE-2. In words: Cytotoxicity in human CNE-2 cells assessed as reduction in cell viability incubated for 48 hrs by MTT assay. Type of assay: cell-based. The note with it: CNE-2, 48 h. The essentials: (§1)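 Cells were seeded at 3 × 10³ cells per well and grown for 24 h at 37 °C in 5% CO₂. CNE2 was grown in RPMI 1640 and HeLa and HepG2 in DMEM, each with 10% FBS and 1% penicillin/streptomycin. Cells were exposed to 0−20 μM inhibitor for 48 h, with a DMSO solvent control. MTT (0.5 mg/mL) was then added for 3 h.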

In assay [3] the target is T2, Heat shock protein HSP 90-beta (Homo sapiens, UniProt P08238). In words: Inhibition of HSP90-beta (unknown origin) expressed in Escherichia coli BL21 assessed as reduction in ATPase activity in presence of PEP, NADH and ATP by pyruvate kinase/lactic dehydrogenase based coupled enzyme assay.
T2 sequence (P08238 whole entry): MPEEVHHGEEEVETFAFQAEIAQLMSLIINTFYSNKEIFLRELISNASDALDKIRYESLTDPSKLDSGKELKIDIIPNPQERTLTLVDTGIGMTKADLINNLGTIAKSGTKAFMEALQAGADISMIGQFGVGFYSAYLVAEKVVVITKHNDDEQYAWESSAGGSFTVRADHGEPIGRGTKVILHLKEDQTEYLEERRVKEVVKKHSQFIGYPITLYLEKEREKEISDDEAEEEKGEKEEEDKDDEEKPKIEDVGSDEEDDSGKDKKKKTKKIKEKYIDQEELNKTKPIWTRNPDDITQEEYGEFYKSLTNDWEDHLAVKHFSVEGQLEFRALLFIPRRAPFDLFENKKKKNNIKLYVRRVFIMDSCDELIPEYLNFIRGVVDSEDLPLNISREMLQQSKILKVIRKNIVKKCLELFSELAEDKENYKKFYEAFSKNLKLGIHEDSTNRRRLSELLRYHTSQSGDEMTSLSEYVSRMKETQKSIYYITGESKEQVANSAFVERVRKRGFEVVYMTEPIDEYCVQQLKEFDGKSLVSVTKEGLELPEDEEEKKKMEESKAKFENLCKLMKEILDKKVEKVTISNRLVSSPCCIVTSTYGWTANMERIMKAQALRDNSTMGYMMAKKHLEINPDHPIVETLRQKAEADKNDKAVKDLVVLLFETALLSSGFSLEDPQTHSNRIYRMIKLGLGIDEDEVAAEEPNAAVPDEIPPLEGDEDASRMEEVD
Assay [4] has as its system HeLa. The assay can be described thus: Cytotoxicity in human HeLa cells assessed as reduction in cell viability incubated for 48 hrs by MTT assay. Type of assay: cell-based. The procedure, abridged:
as §1
On the technique in general: Tetrazolium assays rely on reduction of a dye to a coloured formazan, in cell work by metabolically active cells.

The target in assay [5] is T1, Heat shock protein HSP 90-alpha. The assay can be described thus: Binding affinity to HSP90-alpha (unknown origin) expressed in Escherichia coli BL21 by SPR assay. For orientation: Surface plasmon resonance follows binding to a sensor surface in real time, without labels.
In assay [6] the test system is HepG2. In words: Cytotoxicity in human HepG2 cells assessed as reduction in cell viability incubated for 48 hrs by MTT assay. Type of assay: cell-based. Conditions: HepG2, 48 h. The essentials:
as §1

Assay [7] concerns the target T2, Heat shock protein HSP 90-beta. In words: Binding affinity to HSP90-beta (unknown origin) expressed in Escherichia coli BL21 by SPR assay.

The source made the active and inactive calls. No cut-off for these calls is given here.

The IC50 is the concentration that inhibits the measured activity by half. For the compound `COc1ccc(-c2cn(Cc3ccc(C(C)(C)C)cc3)nn2)c([N+](=O)[O-])c1`, the figures for the IC50 in assay [1], in assay [2] and in assay [3] were 5 µM, 1.6 µM and 5 µM, respectively.
In the case of `COc1ccc(-c2cn(Cc3ccc(C(C)(C)C)cc3)nn2)c(N)c1`, the IC50 is more than 40 µM in assay [1], more than 20 µM in assay [2] and more than 40 µM in assay [3].
Broadly, the Kd is the concentration at which binding is half-saturated. `COc1ccc(-c2cn(Cc3ccc(C(C)(C)C)cc3)nn2)cc1`: the half-maximal inhibitory concentration (IC50) in assay [1] is 5.6 µM; in assay [2] it was 4 µM; in assay [4], more than 50 µM; in assay [6], more than 50 µM; in assay [3], 5.6 µM. The Kd in assay [5] and in assay [7] was 4.8 µM in each case.
For `CC(C)(C)c1ccc(Cn2cc(-c3ccc(O)cc3N)nn2)cc1`, the IC50 in assay [1] was 13.7 µM; in assay [2], 1.6 µM; in assay [3], 14.6 µM.
In the case of `COc1ccc(-c2cn(Cc3cc(C(F)(F)F)cc(C(F)(F)F)c3)nn2)cc1`, the IC50 in assay [1] turned out to be 6.2 µM; in assay [2], 14.1 µM; in assay [4] it was 22.4 µM; in assay [6], 18.1 µM; in assay [3], 9.8 µM. Moreover, the Kd in assay [5] amounted to 3.1 µM; in assay [7], 7 µM.
Take `O=C(O)c1csc(-c2ccc(Cl)cc2)n1`: the outcome in assay [5] was Active.
Take `COc1cc(-c2cn(Cc3ccc(C(C)(C)C)cc3)nn2)cc(OC)c1OC`: the results for the IC50 in assay [1], in assay [2] and in assay [3] were 2.7 µM, 1.8 µM and 2.7 µM, respectively.
For `CC(C)(C)c1csc(N)n1`, the result in assay [5] was Active.
Turning to `CC(=O)c1ccc(-n2ccnc2)cc1`, the result in assay [5] was Active.
Turning to `CC(C)(C)c1ccc(Cn2cc(-c3ccc(O)cc3[N+](=O)[O-])nn2)cc1`, the figures for the IC50 in assay [1], in assay [2] and in assay [3] were 1.7 µM, 1.6 µM and 1.7 µM, respectively.
As for `Nc1cccs1`, the result in assay [5] was Active.
Consider `CC(C)(C)c1ccc(Cn2cc(-c3ccc(O)cc3)nn2)cc1`, for which the IC50 in assay [1] came out at 1.3 µM; in assay [2] it was 5.6 µM; in assay [3], 1.8 µM.
Turning to `Cc1noc(N)c1C`, in assay [5], the result was Active.
Still for that read-out and setting: the same measure for `CCSc1ccc(N)s1`: “Active”.
With `CC(C)(C)c1ccc(Cn2cc(-c3ccc(O)cc3)nn2)c(O)c1`, the results for the IC50 in assay [1], in assay [2] and in assay [3] were more than 40 µM, more than 20 µM and more than 40 µM, respectively.
As to `C=CCNC1=C2C[C@@H](C)C[C@H](OC)[C@H](O)[C@@H](C)/C=C(\C)[C@H](OC(N)=O)[C@@H](OC)/C=C\C=C(/C)C(=O)NC(=CC1=O)C2=O` [TANESPIMYCIN], the half-maximal inhibitory concentration (IC50) is 3.03 µM in assay [2], 19.4 µM in assay [4] and 8 µM in assay [6].
On to `Nc1cc(-c2ccccc2)n[nH]1`, for which, in assay [5], the outcome was Active.
